Assay results: ChEMBL document CHEMBL1909523, “2,6-Bis-arylmethyloxy-5-hydroxychromones with antiviral activity against both hepatitis C virus (HCV) and SARS-associated coronavirus (SCV)” (Eur J Med Chem, 2011)
The source made the active and inactive calls. The rule behind the calls is not given here.

What was measured:
HS27 = assay: Cytotoxicity against human HS27 cells after 24 hrs by MTT assay; format: cell-based; settings: hs27, 24 h
Method in brief: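 Normal human fibroblast HS27 cells, 5 × 10^3/well in DMEM, grown 1 day (37 °C, 5% CO2), then given compounds at 0.1, 0.5, 1, 5, 10 and 50 µM (from DMSO) for 24 h; MTT viability read-out; triplicates, repeated three times. Value is the concentration reducing proliferation by 50%.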

[1] = Inhibition of NTPase activity of SCV NTPase/helicase after 5 mins by FRET assay; parameters: species or system Severe acute respiratory syndrome-related coronavirus
[2] = Inhibition of helicase activity of SCV NTPase/helicase assessed as inhibition of ds-DNA unwinding after 5 mins by FRET assay; parameters: species or system Severe acute respiratory syndrome-related coronavirus
Method in brief: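 FRET unwinding: helicase solution (150 nM, 20 mM HEPES pH 7.4) preincubated 5 min at rt with compound. Started with 5× mix (5 mM MgCl2, 45 mM ATP, 25 mM DTT, 100 nM substrate): 25-bp TAMRA/fluorescein dsDNA with 20-dT 5′ overhang. Run 2 min at 37 °C, stopped with EDTA plus unlabelled trap oligomer; ex 485/em 535 nm. Value is 50% inhibition concentration.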

Hepatitis C virus [3] = assay: Antiviral activity against HCV genotype 1 infected in human Huh7 cells assessed as reduction of viral replication after 4 days by luciferase reporter gene assay; format: functional, organism-based, Hepacivirus hominis; settings: genotype 1, Huh-7, 96 h
Method in brief: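 Subgenomic genotype 1 replicon (luc-ubi-neo) Huh-5-2 cells, 5 × 10^3/well, in DMEM with 500 µg/mL G418 for 24 h at 37 °C, 5% CO2; medium refreshed with G418, compounds added from DMSO stock; 4 days at 37 °C; luciferase read-out. Value is the concentration inhibiting HCV RNA replication by 50%.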

Hepatitis C virus [4] = assay: Inhibition of HCV genotype 1b NS5B cdelta21 RNA polymerase using [alpha32p]GTP after 30 mins by microbeta scintillation counting; settings: Hepatitis C virus subtype 1b

SMILES	Activity (HS27) [µM]	IC50 [1] [µM]	IC50 [2] [µM]	EC50 (Hepatitis C virus [3]) [µM]	inhibition (Hepatitis C virus [4])
O=c1cc(OCc2ccc(I)cc2)oc2ccc(OCc3cccc(Cl)c3)c(O)c12	> 50	23	31	3	inactive
N#Cc1cccc(COc2cc(O)c3c(=O)c(O)c(-c4ccccc4)oc3c2)c1	> 50	> 50	> 50	–	–
N#Cc1cccc(COc2cc(=O)c3c(O)c(OCc4cccc(Cl)c4)ccc3o2)c1	> 50	37	> 50	17	inactive
O=c1cc(OCc2cc(Cl)cc(Cl)c2)oc2ccc(OCc3cccc(Cl)c3)c(O)c12	> 50	> 50	> 50	1	inactive
O=c1cc(OCc2ccccc2)oc2ccc(OCc3cccc(Cl)c3)c(O)c12	> 50	> 50	> 50	> 50	inactive
O=C(O)/C(O)=C/C(=O)c1cccc(NCc2ccc(Cl)cc2)c1	> 50	> 50	–	0.8	–
O=c1cc(OCc2cccc(I)c2)oc2ccc(OCc3cccc(Cl)c3)c(O)c12	> 50	4	11	4	inactive
O=c1cc(OCc2cccc(Cl)c2)oc2ccc(OCc3cccc(Cl)c3)c(O)c12	> 50	10	40	17	inactive
O=c1cc(OCc2ccc(Cl)cc2)oc2ccc(OCc3cccc(Cl)c3)c(O)c12	> 50	28	53	24	inactive
O=c1c(OCc2cccc([N+](=O)[O-])c2)c(-c2ccccc2)oc2cc(O)cc(O)c12	> 50	> 50	> 50	–	–
